For series [1], the target named is Renin (Homo sapiens) (UniProt P00797). Kind of series: Maximum hypotensive activity, the magnitude of the human renin dependent blood pressure component was measured (administered intravenously.).
The target is the same in series [2]. The series is described as follows: Maximum hypotensive activity, the magnitude of the human renin dependent blood pressure component was measured. (administered perorally).
Series [3] shares this target. The series is described as follows: Tested in vitro for inhibitory activity against plasma renin in human plasma.
The nature of series [4]: Solubility in water at 25 degrees Centigrade. The series is classed as physicochemical. The note with it: read-out: S. In outline:
(§1)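 Visual estimate: compound added to distilled water in a series of clear tubes at 1-100 mg/mL, tubes shaken, observed first at 25 °C and again after 30 min in a 37 °C water bath.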

A short description of series [5]: Solubility in water at 37 degrees Centigrade. The series is classed as physicochemical. The note with it: read-out: S. In outline: as §1

The structures appear in SMILES notation. In brackets after ≈: the same amount, converted by molar mass. *1 amine or outer side, *2 acyl side, *3 side chain or, on linkers, in order; H or OH if unused. Where a SMILES comes first, the peptide text is derived from it. [ ]: non-standard residue; d: D form. The star is where a group is joined. Leuψ((S)CH(OH)CH2)dVal = CC(C)C[C@H](N[*:1])[C@@H](O)C[C@@H](C(=O)[*:2])C(C)C; X2 = OC[C@H]1O[C@H](O)[C@H](N*)[C@@H](O)[C@H]1O; NMeH = CN[C@@H](Cc1c[nH]cn1)C(=O)O; NHCH2(2-pyridyl) = c1ccc(CN*)nc1; NHC(CH2OH)3 = OCC(CO)(CO)N*; Boc = CC(C)(C)OC(=O)*; CO = O=C([*:1])[*:2]

In general, IC50 refers to the midpoint of a concentration-inhibition curve. A higher IC50 goes with weaker potency in that assay.

Chain of Renin (Homo sapiens) (P00797 whole entry, looked up): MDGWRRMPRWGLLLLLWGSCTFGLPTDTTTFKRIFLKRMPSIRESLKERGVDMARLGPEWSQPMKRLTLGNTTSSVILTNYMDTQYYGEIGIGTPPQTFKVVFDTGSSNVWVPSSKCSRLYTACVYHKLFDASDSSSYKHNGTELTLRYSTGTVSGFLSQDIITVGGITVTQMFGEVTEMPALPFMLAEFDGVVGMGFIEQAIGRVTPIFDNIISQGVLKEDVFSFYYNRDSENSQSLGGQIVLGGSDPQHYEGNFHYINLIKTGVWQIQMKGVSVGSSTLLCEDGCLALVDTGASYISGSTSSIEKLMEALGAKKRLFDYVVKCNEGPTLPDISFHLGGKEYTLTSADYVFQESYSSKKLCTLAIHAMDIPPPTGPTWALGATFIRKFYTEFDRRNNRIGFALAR

Take `CC[C@H](C)[C@H](NC(=O)[C@H](C[C@H](O)[C@H](CC(C)C)NC(=O)[C@H](Cc1c[nH]cn1)N(C)C(=O)[C@H](Cc1ccccc1)NC(=O)[C@@H]1CCCN1C(=O)OC(C)(C)C)C(C)C)C(=O)NC(CO)(CO)CO` (Boc-PF[NMeH][Leuψ((S)CH(OH)CH2)dVal]I-{NHC(CH2OH)3}): the figures for the Hypotensive activity on Renin (Homo sapiens) [1] and on Renin (Homo sapiens) [2] were 30 mmHg and 35 mmHg, respectively. For the same molecule, the IC50 on Renin (Homo sapiens) [3] stood at 0.26 nM. The solubility in series [4] is 1000 µg/mL (≈ 1060 µM); in series [5], under 1000 µg/mL.
For `CC[C@H](C)[C@H](NC(=O)[C@H](C[C@H](O)[C@H](CC(C)C)NC(=O)[C@H](Cc1c[nH]cn1)N(C)C(=O)[C@H](Cc1ccccc1)NC(=O)[C@@H]1CCCN1C(=O)OC(C)(C)C)C(C)C)C(=O)NCc1ccccn1` (Boc-PF[NMeH][Leuψ((S)CH(OH)CH2)dVal]I-{NHCH2(2-pyridyl)}), the Hypotensive activity on Renin (Homo sapiens) [1] is 25 mmHg; at Renin (Homo sapiens) [2], 24 mmHg. For the same molecule, at Renin (Homo sapiens) [3], the IC50 came to 0.26 nM. The solubility in series [4] and in series [5] was under 1000 µg/mL each time.
`CC[C@H](C)[C@H](NC(=O)[C@H](C[C@H](O)[C@H](CC(C)C)NC(=O)[C@H](Cc1c[nH]cn1)N(C)C(=O)[C@H](Cc1ccccc1)NC(=O)[C@@H]1CCCN1C(=O)NC(CO)(CO)CO)C(C)C)C(=O)NCc1ccccn1` ({NHC(CH2OH)3-CO}-PF[NMeH][Leuψ((S)CH(OH)CH2)dVal]I-{NHCH2(2-pyridyl)}): the figures for the Hypotensive activity on Renin (Homo sapiens) [1] and at Renin (Homo sapiens) [2] were 40 mmHg and 38 mmHg, respectively. The same molecule returned a half-maximal inhibitory concentration (IC50) on Renin (Homo sapiens) [3] of 0.33 nM. Moreover, the solubility in series [4] and in series [5] was 1000 µg/mL (≈ 1020 µM) throughout.
For `CC[C@H](C)[C@H](NC(=O)[C@H](C[C@H](O)[C@H](CC(C)C)NC(=O)[C@H](Cc1cnc[nH]1)N(C)C(=O)[C@H](Cc1ccccc1)NC(=O)[C@@H]1CCCN1C(=O)N[C@@H]1[C@@H](O)[C@@H](O)[C@@H](CO)O[C@@H]1O)C(C)C)C(=O)NCc1ccccn1` ({X2-CO}-PF[NMeH][Leuψ((S)CH(OH)CH2)dVal]I-{NHCH2(2-pyridyl)}), half-maximal inhibition at Renin (Homo sapiens) [3] (IC50) was put at 0.49 nM. Besides, the solubility in series [4] and in series [5] was under 2000 µg/mL in each case.
On to `CC[C@H](C)[C@H](NC(=O)[C@H](C[C@H](O)[C@H](CC(C)C)NC(=O)[C@H](Cc1c[nH]cn1)N(C)C(=O)[C@H](Cc1ccccc1)NC(=O)[C@@H]1CCCN1C(=O)N[C@@H]1[C@@H](O)[C@@H](O)[C@@H](CO)O[C@@H]1O)C(C)C)C(=O)NCc1ccccn1` ({X2-CO}-PF[NMeH][Leuψ((S)CH(OH)CH2)dVal]I-{NHCH2(2-pyridyl)}), for which the Hypotensive activity is 36 mmHg at Renin (Homo sapiens) [1] and 37 mmHg at Renin (Homo sapiens) [2].

These data come from ChEMBL document CHEMBL1124884, “Potent renin inhibitory peptides containing hydrophilic end groups” (J Med Chem, 1990).
